Values after ≈ are worked out from the molar mass of the structure shown. “Also recorded” adds a separate entry of the source.
Key:
[1] = tested on: patients with advanced solid tumors; experiment: Phase I first-in-human study, safety and antitumor activity; type: in vivo
How it was run: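 Patients with advanced solid tumours. Without run-in, patients got 5, 7.5, 10, 15, 20, 22.5 or 30 mg continuous q.d.; 30 or 45 mg intermittent q.d. (4 days on/3 off); or 5 mg continuous b.i.d. Adverse events were graded by CTCAE v4.03.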

Population PK modeling = type: in vivo, human; conditions: patients, 5-45 mg oral
How it was run: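 Pooled 1098 plasma concentrations from 66 patients across 10 oral regimens, measured by LC-MS/MS (LLOQ 1.0 ng/ml). Serial sampling to 24 h on C1D1 and C1D15, plus predose troughs. Two-compartment model with first-order absorption, lag time and linear clearance, fitted in log domain by FOCE in NONMEM. Log-normal interindividual variability on Ka, CL, Vc, CLd, Vp and Tlag; baseline covariates screened.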

[2] = tested on: skin AXIN2 mRNA expression; experiment: Exposure-response analysis for biomarker; type: in vivo; conditions: Homo sapiens, read-out: WNT974 concentration resulting in 50% Emax (EC50), skin AXIN2 reduction, estimated mean (90% prediction interval)
[3] = Simulated steady-state PK from the PopPK model; type: in vivo, human
How it was run: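 Steady-state C1D15 plasma profiles simulated from the final population PK model in 200–500 hypothetical patients per continuous once-daily dosing scenario. Cmin, Cmax and AUC24h derived from the simulated profiles.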

[4] = cited from earlier work
CYP3A4 = conditions: cited from earlier work
CYP3A = conditions: in vitro; cited from earlier work
[5] = tested on: xenograft and Wnt ligand-driven mouse tumor models; conditions: cited from earlier work
[6] = cited from earlier work; remark: listed apart in the source
[7] = tested on: patients with advanced solid tumors; conditions: cited from earlier work
Porcupine = conditions: read-out: in vitro cellular IC50 for Porcupine; cited from earlier work

## Cc1cc(-c2ncc(CC(=O)Nc3ccc(-c4cnccn4)cn3)cc2C)ccn1 [WNT974]
[1]; dose-escalation part, 5-45 mg
  maximum tolerated dose (MTD): not established
[1]; dose-escalation study
  antitumor activity in patients: limited antitumor activity
Population PK modeling
  Absorption lag time (Tlag), population estimate (%RSE): 0.412 (3.2) h
  Apparent central clearance (CL/F), population estimate (%RSE): 20.7 (3.9) L/h
  Central volume of distribution (Vc), population estimate (%RSE): 138 (2.0) L
  Distribution clearance (CLd), population estimate (%RSE): 7.11 (9.4) L/h
  Peripheral volume of distribution (Vp), population estimate (%RSE): 260 (9.4) L
Population PK modeling; 66 patients
  Absorption rate constant (Ka), population estimate (%RSE): 1.60 (17.0) 1/h
[2]
  EC50: 0.45 ng/mL (≈ 1.14 nM)
[3]; 5 mg q.d.
  Predicted steady-state AUC24h, mean (90% confidence interval): 233 (133–445) ng h/ml
  Predicted steady-state Cmax, mean (90% confidence interval): 28.1 (13.7–59.1) ng/ml
  Predicted steady-state Cmin, mean (90% confidence interval): 2.83 (0.835–8.02) ng/ml
[3]; 10 mg q.d.
  Predicted steady-state AUC24h, mean (90% confidence interval): 468 (254–880) ng h/ml
  Predicted steady-state Cmax, mean (90% confidence interval): 55.7 (26.1–109) ng/ml
  Predicted steady-state Cmin, mean (90% confidence interval): 5.78 (1.66–16.3) ng/ml
[3]; 15 mg q.d.
  Predicted steady-state AUC24h, mean (90% confidence interval): 699 (394–1294) ng h/ml
  Predicted steady-state Cmax, mean (90% confidence interval): 80.6 (41.7–166) ng/ml
  Predicted steady-state Cmin, mean (90% confidence interval): 8.21 (2.60–24.3) ng/ml
[4]; all the animal species (mouse, rat, dog)
  elimination half-life (t1/2): 0.6 to 2.2 h
[4]; mouse, rat, and dog
  oral bioavailability: 60–100%
CYP3A4
  metabolism: extensively metabolized, primarily by CYP3A4
CYP3A
  CYP3A inhibition: moderate reversible inhibitor
[5]; preclinical tumor models
  antitumor activity: exhibited antitumor activity; also recorded: potent antitumor activity
[5]; xenograft and Wnt ligand-driven mouse tumor models
  AXIN2 mRNA expression in tumors: reduction of AXIN2 mRNA expression in tumors
[6]; C1D15, continuous q.d. dose of 5-30 mg
  mean unbound Cmin: 1.1 to 7.6 nM
[6]; dose range 5-45 mg
  dose proportionality of exposure: dose proportional
[6]; patients, oral administration
  mean t1/2: 5 to 8 h
  median Tmax: 1 to 3 h
[7]; FIH study
  patients with dysgeusia (most common adverse event): ~ 50 % of patients
[7]; dose-expansion part of the single-agent study
  best response: patients with stable disease: 16 % of patients
Porcupine
  IC50: 0.4 nM
